# Experimental data: ChEMBL document CHEMBL3745688, “Discovery of novel hybrids of diaryl-1,2,4-triazoles and caffeic acid as dual inhibitors of cyclooxygenase-2 and 5-lipoxygenase for cancer therapy” (Eur J Med Chem, 2016)
# pIC50: −log10 of the molar value.
# Experiments:
# A549 [1] = assay: Induction of apoptosis in human A549 cells assessed as late apoptotic cells at 25 uM after 72 hrs by annexinV-APC/7-AAD staining based flow cytometry (reference value: 1.81%); type: functional
# A549 [2] = assay: Induction of apoptosis in human A549 cells assessed as necrotic cells at 25 uM after 72 hrs by annexinV-APC/7-AAD staining based flow cytometry (Rvb =0.41%); type: functional
# A549 [3] = assay: Cell cycle arrest in human A549 cells assessed as accumulation at G1 phase at 1 uM after 72 hrs by propidium iodide staining based flow cytometry (reference value: 53.66%); type: functional
# A549 [4] = assay: Cell cycle arrest in human A549 cells assessed as accumulation at S phase at 1 uM after 72 hrs by propidium iodide staining based flow cytometry (reference value: 42.46%); type: functional
# A549 [5] = assay: Cell cycle arrest in human A549 cells assessed as accumulation at G1 phase at 5 uM after 72 hrs by propidium iodide staining based flow cytometry (reference value: 53.66%); type: functional
# A549 [6] = assay: Cell cycle arrest in human A549 cells assessed as accumulation at G2 phase at 5 uM after 72 hrs by propidium iodide staining based flow cytometry (reference value: 3.88%); type: functional
# A549 [7] = assay: Cell cycle arrest in human A549 cells assessed as accumulation at S phase at 5 uM after 72 hrs by propidium iodide staining based flow cytometry (reference value: 42.46%); type: functional
# A549 [8] = assay: Cell cycle arrest in human A549 cells assessed as accumulation at G1 phase at 25 uM after 72 hrs by propidium iodide staining based flow cytometry (reference value: 53.66%); type: functional
# A549 [9] = assay: Cell cycle arrest in human A549 cells assessed as accumulation at G2 phase at 25 uM after 72 hrs by propidium iodide staining based flow cytometry (reference value: 3.88%); type: functional
# A549 [10] = assay: Cell cycle arrest in human A549 cells assessed as accumulation at S phase at 25 uM after 72 hrs by propidium iodide staining based flow cytometry (reference value: 42.46%); type: functional
# A549 [11] = assay: Induction of apoptosis in human A549 cells assessed as necrotic cells at 1 uM after 72 hrs by annexinV-APC/7-AAD staining based flow cytometry (reference value: 0.41%); type: functional
# A549 [12] = assay: Induction of apoptosis in human A549 cells assessed as viable cells at 5 uM after 72 hrs by annexinV-APC/7-AAD staining based flow cytometry (Rvb =92.08%); type: functional; conditions: A549, 72 h, read-out: Activity
# A549 [13] = assay: Induction of apoptosis in human A549 cells assessed as early apoptotic cells at 5 uM after 72 hrs by annexinV-APC/7-AAD staining based flow cytometry (reference value: 5.7%); type: functional
# A549 [14] = assay: Induction of apoptosis in human A549 cells assessed as necrotic cells at 5 uM after 72 hrs by annexinV-APC/7-AAD staining based flow cytometry (reference value: 0.41%); type: functional
# A549 [15] = assay: Induction of apoptosis in human A549 cells assessed as viable cells at 25 uM after 72 hrs by annexinV-APC/7-AAD staining based flow cytometry (reference value: 92.08%); type: functional; conditions: A549, 72 h, read-out: Activity
# A549 [16] = assay: Induction of apoptosis in human A549 cells assessed as early apoptotic cells at 25 uM after 72 hrs by annexinV-APC/7-AAD staining based flow cytometry (reference value: 5.7%); type: functional
# [17] = biological target: T1, Prostaglandin G/H synthase 1 (Bos taurus, UniProt O62664); assay: Inhibition of COX1 in calf endotheliocyte assessed as 6keto-PGF1alpha production pretreated for 20 mins followed by addition of 10 uM arachidonic acid as substrate for 20 mins by radioimmuno assay
# T1 sequence (O62664 whole entry): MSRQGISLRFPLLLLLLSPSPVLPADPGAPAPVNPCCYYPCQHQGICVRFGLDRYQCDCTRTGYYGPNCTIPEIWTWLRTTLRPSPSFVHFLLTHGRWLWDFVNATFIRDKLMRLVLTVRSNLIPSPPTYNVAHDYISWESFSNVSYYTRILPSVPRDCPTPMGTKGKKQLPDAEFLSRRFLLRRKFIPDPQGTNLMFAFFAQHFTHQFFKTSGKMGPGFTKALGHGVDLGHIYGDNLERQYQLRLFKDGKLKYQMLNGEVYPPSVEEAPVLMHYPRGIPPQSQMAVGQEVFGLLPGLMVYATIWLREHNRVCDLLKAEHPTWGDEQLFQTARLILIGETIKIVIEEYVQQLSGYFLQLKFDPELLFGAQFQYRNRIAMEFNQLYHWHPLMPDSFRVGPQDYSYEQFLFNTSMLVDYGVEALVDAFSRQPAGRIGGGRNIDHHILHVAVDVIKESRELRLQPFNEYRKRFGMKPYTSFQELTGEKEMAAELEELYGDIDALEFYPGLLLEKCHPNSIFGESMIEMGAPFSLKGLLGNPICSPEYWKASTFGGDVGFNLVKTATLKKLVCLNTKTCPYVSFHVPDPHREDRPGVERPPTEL
# Method in brief: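 Endothelial cells from neonatal calf thoracic aorta plated at 1.0×10^6 in DMEM with 10% FBS and grown 24 h at 37 °C in 5% CO₂. Compound or DMSO added for 20 min, then arachidonic acid (10 μM) for another 20 min. 6-keto-PGF1α in the medium quantified by radioimmunoassay. IC50 is the mean of four determinations.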
# [18] = Selectivity index, ratio of IC50 for rat COX2 to IC50 for calf COX1
# Method in brief: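 Ratio of COX-2 IC50 to COX-1 IC50. COX-2 was measured in rat peritoneal macrophages: 1.0×10^6/well in RPMI 1640 with 5% FCS, grown 24 h, COX-1 inactivated with 1 mM aspirin, COX-2 induced with LPS 1 µg/mL for 6 h, compound added for 30 min, then arachidonic acid 10 µM for 20 min, PGE2 read by EIA. COX-1 was measured in calf aortic endothelial cells by 6-keto-PGF1α radioimmunoassay.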
# A549 [19] = assay: Antiproliferative activity against human A549 cells after 72 hrs by MTT assay; type: functional, cell-based; conditions: A549, 72 h
# Method in brief: (§1)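 Cells seeded at 5×10^4/well, grown 24 h at 37 °C in 5% CO₂, then exposed to compounds dissolved in DMSO at a range of concentrations for 72 h. MTT (5 mg/mL in PBS) added for 4 h, then OD read at 570 nm. IC50 taken from dose-response curves, mean ± S.D. of three independent experiments.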
# [20] = Antiproliferative activity against human Caco2 cells after 72 hrs by MTT assay; type: functional, cell-based; conditions: Caco-2, 72 h; method in brief: as §1
# [21] = Antiproliferative activity against human PC3 cells after 72 hrs by MTT assay; type: functional, cell-based; conditions: PC-3, 72 h; method in brief: as §1
# [22] = Antiproliferative activity against mouse B16F10 cells after 72 hrs by MTT assay; type: functional, cell-based; conditions: B16-F10, 72 h; method in brief: as §1
# A549 [23] = assay: Induction of apoptosis in human A549 cells assessed as viable cells at 1 uM after 72 hrs by annexinV-APC/7-AAD staining based flow cytometry (reference value: 92.08%); type: functional; conditions: A549, 72 h, read-out: Activity
# A549 [24] = assay: Induction of apoptosis in human A549 cells assessed as early apoptotic cells at 1 uM after 72 hrs by annexinV-APC/7-AAD staining based flow cytometry (reference value: 5.7%); type: functional
# A549 [25] = assay: Induction of apoptosis in human A549 cells assessed as late apoptotic cells at 1 uM after 72 hrs by annexinV-APC/7-AAD staining based flow cytometry (reference value: 1.81%); type: functional
smiles,measurement,setting,value
CS(=O)(=O)c1ccc(-c2nc(SCCCOC(=O)/C=C/c3ccc(O)c(O)c3)nn2-c2ccc(F)cc2)cc1,Activity,A549 [1],6.15%
same,Activity,A549 [2],1.51%
same,Activity,A549 [3],49.85%
same,Activity,A549 [4],42.92%
same,Activity,A549 [5],45.34%
same,Activity,A549 [6],13.76%
same,Activity,A549 [7],40.9%
same,Activity,A549 [8],47.29%
same,Activity,A549 [9],20.53%
same,Activity,A549 [10],32.19%
same,Activity,A549 [11],0.91%
same,viability at 5 µM,A549 [12],67.8%
same,Activity,A549 [13],23.68%
same,Activity,A549 [14],2.14%
same,viability at 25 µM,A549 [15],55.1%
same,Activity,A549 [16],37.2%
same,pIC50,[17],4.90
same,Ratio IC50,[18],0.014
same,pIC50,A549 [19],5.02
same,pIC50,[20],4.95
same,pIC50,[21],5.00
same,pIC50,[22],4.98
same,viability at 1 µM,A549 [23],86.2%
same,Activity,A549 [24],9.73%
same,Activity,A549 [25],3.13%
